Legend:
Vero [1] = assay: In vitro antiviral activity against herpes simplex type 1 (HSV-1) virus was determined in african green monkey kidney (vero,V) expressed as virus rating. Toxic level(>1000 ug/mL); assay type: functional, Chlorocebus sabaeus
Method in brief: (§1)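 Cell monolayers (18 h) infected with 320 TCID50 of virus. Compound was added within 15–30 min at half-log dilutions from 1000 to 1 μg/mL. After 72 h at 37 °C in 5% CO2, CPE was scored 0–4 by microscopy. VR = sum of (virus control − treated) scores, halved at partially toxic levels, divided by 10 × test cups per drug level.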

Vero [2] = assay: In vitro antiviral activity against parainfluenza type 3(para 3) virus was determined in african green monkey kidney (vero,V) expressed as virus rating. Toxic level(>1000 ug/mL); assay type: functional, Chlorocebus sabaeus; method in brief: as §1
Vero [3] = assay: In vitro antiviral activity against vaccinia(VV) virus was determined in african green monkey kidney (vero,V) expressed as virus rating. Toxic level(>1000 ug/mL); assay type: functional, Chlorocebus sabaeus; method in brief: as §1
HEp-2 [4] = assay: In vitro antiviral activity against vaccinia(VV) virus was determined in human laryngeal epithelioma (HEp-2,H)expressed as virus rating. Toxic level (320 ug/mL); assay type: functional; method in brief: as §1
HEp-2 [5] = assay: In vitro antiviral activity against parainfluenza type-3 (para 3) virus was determined in human laryngeal epithelioma (HEp-2,H)expressed as virus rating. Toxic level(320 ug/mL); assay type: functional; method in brief: as §1
HEp-2 [6] = assay: In vitro antiviral activity against herpes simplex type 1 (HSV-1) virus was determined in human laryngeal epithelioma (HEp-2,H)expressed as virus rating. Toxic level(320 ug/mL); assay type: functional; method in brief: as §1
Vero [7] = assay: In vitro antiviral activity against vaccinia(VV) virus was determined in african green monkey kidney (vero,V) expressed as virus rating.; assay type: functional, Chlorocebus sabaeus; method in brief: as §1
Vero [8] = assay: In vitro antiviral activity against parainfluenza type 3(para 3) virus was determined in african green monkey kidney (vero,V) expressed as virus rating.; assay type: functional, Chlorocebus sabaeus; method in brief: as §1
HEp-2 [9] = assay: In vitro antiviral activity against parainfluenza type 3(para 3) virus was determined in human laryngeal epithelioma (HEp-2,H)expressed as virus rating. Toxic level(100 ug/mL); assay type: functional; method in brief: as §1
HEp-2 [10] = assay: In vitro antiviral activity against vaccinia(VV) virus was determined in human laryngeal epithelioma (HEp-2,H)expressed as virus rating. Toxic level(100 ug/mL); assay type: functional; method in brief: as §1
Vero [11] = assay: In vitro antiviral activity against vaccinia(VV) virus was determined in african green monkey kidney (vero,V) expressed as virus rating. Toxic level(1000 ug/mL); assay type: functional, Chlorocebus sabaeus; method in brief: as §1
HEp-2 [12] = assay: In vitro antiviral activity against herpes simplex type 1 (HSV-1) virus was determined in human laryngeal epithelioma (HEp-2,H)expressed as virus rating. Toxic level(100 ug/mL); assay type: functional; method in brief: as §1
Vero [13] = assay: In vitro antiviral activity against herpes simplex type 1 (HSV-1) virus was determined in african green monkey kidney (vero,V) expressed as virus rating. Toxic level(1000 ug/mL); assay type: functional, Chlorocebus sabaeus; method in brief: as §1
Vero [14] = assay: In vitro antiviral activity against parainfluenza type 3(para 3) virus was determined in african green monkey kidney (vero,V) expressed as virus rating. Toxic level(1000 ug/mL); assay type: functional, Chlorocebus sabaeus; method in brief: as §1
Vero [15] = assay: Percentage plaque reduction was determined against Sandfly fever (SF) virus in african green monkey kidney (vero,V) at a conc of <25 ug/mL. Toxic level(>1000 ug/mL); assay type: functional, Chlorocebus sabaeus
Method in brief: (§2)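 Infected Vero 24-well monolayers: virus adsorbed 1 h at 37 °C, then overlaid with agar holding dilutions of compound and incubated again at 37 °C with CO₂. Plaques were stained with crystal violet and counted. Inhibition was scored as % plaque reduction bands (10-30%, 31-60%, 61-90%), each tied to a drug concentration range.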

Vero [16] = assay: Percentage plaque reduction was determined against venezuelan equine encephalitis (VEE) virus in african green monkey kidney (vero,V) at a conc of <25 ug/mL./Toxic level(>1000 ug/mL); assay type: functional, Chlorocebus sabaeus
Vero [17] = assay: Percentage plaque reduction was determined against venezuelan equine encephalitis (VEE) virus in african green monkey kidney (vero,V) at a conc of 25-100 ug/mL. Toxic level(>1000 ug/mL); assay type: functional, Chlorocebus sabaeus
Vero [18] = assay: Percentage plaque reduction was determined against Sandfly fever (SF) virus in african green monkey kidney (vero,V) at a conc of 250-500 ug/mL. Toxic level(>1000 ug/mL); assay type: functional, Chlorocebus sabaeus
Vero [19] = assay: Percentage plaque reduction was determined against rift valley fever(RVF) virus in african green monkey kidney (vero,V) at a conc of 100-250 ug/mL. Toxic level(>1000 ug/mL); assay type: functional, Chlorocebus sabaeus
Vero [20] = assay: Percentage plaque reduction was determined against venezuelan equine encephalitis (VEE) virus in african green monkey kidney (vero,V) at a conc of 250-500 ug/mL. Toxic level(>1000 ug/mL); assay type: functional, Chlorocebus sabaeus
Vero [21] = assay: 0 Percentage plaque reduction was determined against rift valley fever(RVF) virus in african green monkey kidney (vero,V) at a conc of 250-500 ug/mL. Toxic level(>1000 ug/mL); assay type: functional, Chlorocebus sabaeus
Vero [22] = assay: Percentage plaque reduction was determined against rift valley fever(RVF) virus in african green monkey kidney (vero,V) at a conc of <25 ug/mL. Toxic level(>1000 ug/mL); assay type: functional, Chlorocebus sabaeus
Vero [23] = assay: Percentage plaque reduction was determined against Sandfly fever (SF) virus in african green monkey kidney (vero,V) at a conc of 25-100 ug/mL. Toxic level(>1000 ug/mL); assay type: functional, Chlorocebus sabaeus
Vero [24] = assay: Percentage plaque reduction was determined against pichinde(PICH) virus in african green monkey kidney (vero,V). Toxic level(>1000 ug/mL); 31-60; assay type: functional, Chlorocebus sabaeus; method in brief: as §2
Vero [25] = assay: Percentage plaque reduction was determined against rift valley fever(RVF) virus in african green monkey kidney (vero,V) at a conc of 25-100 ug/mL. Toxic level(>1000 ug/mL); assay type: functional, Chlorocebus sabaeus
Vero [26] = assay: Percentage plaque reduction was determined against yellow fever(YF) virus in african green monkey kidney Toxic level(>1000 ug/mL); assay type: functional, Chlorocebus sabaeus
Vero [27] = assay: Percentage plaque reduction was determined against venezuelan equine encephalitis (VEE) virus in african green monkey kidney (vero,V) at a conc of 100-250 ug/mL. Toxic level(>1000 ug/mL); assay type: functional, Chlorocebus sabaeus
Vero [28] = assay: Percentage plaque reduction was determined against Sandfly fever (SF) virus in african green monkey kidney (vero,V) at a conc of 100-250 ug/mL. Toxic level(>1000 ug/mL); assay type: functional, Chlorocebus sabaeus
Vero [29] = assay: Percentage plaque reduction was determined against pichinde(PICH) virus in african green monkey kidney (vero,V). Toxic level(>1000 ug/mL); 61-90; assay type: functional, Chlorocebus sabaeus; method in brief: as §2
Vero [30] = assay: Percentage plaque reduction was determined against Sandfly fever (SF) virus in african green monkey kidney (vero,V) at a conc of 25-100 ug/mL. Toxic level(>1000 ug/mL); 61-90; assay type: functional, Chlorocebus sabaeus
HEp-2 [31] = assay: In vitro antiviral activity against vaccinia(VV) virus was determined in human laryngeal epithelioma (HEp-2,H)expressed as virus rating. Toxic level(>1000 ug/mL); assay type: functional; method in brief: as §1
HEp-2 [32] = assay: In vitro antiviral activity against parainfluenza type 3 (para 3) type 1 (HSV-1) virus was determined in human laryngeal epithelioma (HEp-2,H)expressed as virus rating. Toxic level(>1000 ug/mL); assay type: functional; method in brief: as §1
Vero [33] = assay: Percentage plaque reduction was determined against rift valley fever(RVF) virus in african green monkey kidney (vero,V) at a conc of 100-250 ug/mL. Toxic level(>1000 ug/mL); 31-60; assay type: functional, Chlorocebus sabaeus
HEp-2 [34] = assay: In vitro antiviral activity against herpes simplex type 1 (HSV-1) virus was determined in human laryngeal epithelioma (HEp-2,H)expressed as virus rating. Toxic level(>1000 ug/mL); assay type: functional; method in brief: as §1
Vero [35] = assay: Percentage plaque reduction was determined against yellow fever(YF) virus in african green monkey kidney (vero,V).Toxic level(>1000 ug/mL); 61-90; assay type: functional, Chlorocebus sabaeus
Vero [36] = assay: Percentage plaque reduction was determined against venezuelan equine encephalitis (VEE) virus in african green monkey kidney (vero,V) at a conc of 250-500 ug/mL. Toxic level(>1000 ug/mL); 10-30; assay type: functional, Chlorocebus sabaeus

OC[C@H]1OC(n2ncc3c(S)ncnc32)[C@H](O)[C@@H]1O (some centres not stated)
Virus rating (Vero [1]): 0 | Virus rating (Vero [2]): 0.7 | Virus rating (Vero [3]): 0.9

NC(=O)c1ncnc2c1ncn2C1O[C@H](CO)[C@@H](O)[C@H]1O (some centres not stated)
Virus rating (HEp-2 [4]): 1.1 | Virus rating (HEp-2 [5]): 1.4 | Virus rating (Vero [1]): 0.6 | Virus rating (Vero [2]): 0 | Virus rating (Vero [3]): 1.5 | Virus rating (HEp-2 [6]): 0.6

CSc1ncnc2c1cnn2C1O[C@H](CO)[C@@H](O)[C@H]1O (some centres not stated)
Virus rating (Vero [7]): 0.2 | Virus rating (Vero [1]): 0.2 | Virus rating (Vero [8]): 1

NC(=O)c1ncnc2c1ccn2C1O[C@H](CO)[C@@H](O)[C@H]1O (some centres not stated)
Virus rating (HEp-2 [9]): 0.2 | Virus rating (HEp-2 [10]): 1.2 | Virus rating (Vero [11]): 1.3 | Virus rating (HEp-2 [12]): 0 | Virus rating (Vero [13]): 0.4 | Virus rating (Vero [14]): 0.4

O=C1N=CN=C2C1C=NN2C1O[C@H](CO)[C@@H](O)[C@H]1O (some centres not stated)
Plaque reduction (Vero [15]): 0% | Plaque reduction (Vero [16]): 0% | Plaque reduction (Vero [17]): 0% | Plaque reduction (Vero [18]): 0% | Plaque reduction (Vero [19]): 0% | Plaque reduction (Vero [20]): 0% | Plaque reduction (Vero [21]): 0% | Plaque reduction (Vero [22]): 0% | Plaque reduction (Vero [23]): 0% | Virus rating (Vero [1]): 0 | Plaque reduction (Vero [24]): 31% | Plaque reduction (Vero [25]): 0% | Plaque reduction (Vero [26]): 0% | Plaque reduction (Vero [27]): 0% | Plaque reduction (Vero [28]): 0%

NC(=O)c1ncn([C@@H]2O[C@H](CO)[C@@H](O)[C@H]2O)n1 [RIBAVIRIN]
Plaque reduction (Vero [29]): 61% | Plaque reduction (Vero [30]): 61% | Virus rating (HEp-2 [31]): 1.7 | Virus rating (HEp-2 [32]): 1.7 | Plaque reduction (Vero [33]): 31% | Virus rating (Vero [1]): 0.6 | Virus rating (Vero [2]): 1.3 | Virus rating (Vero [3]): 1.2 | Virus rating (HEp-2 [34]): 1.2 | Plaque reduction (Vero [35]): 61% | Plaque reduction (Vero [36]): 10%

OC[C@H]1O[C@@H](n2cnc3c(S)ncnc32)[C@H](O)[C@@H]1O [THIOINOSINE]
Virus rating (Vero [11]): 1.1 | Virus rating (Vero [13]): 0.8 | Virus rating (Vero [14]): 1.2
